Reference: PMC6349029 (Bioorganic & medicinal chemistry letters, 2018)

Experiments:
kidney filter = settings: in vivo animal model; cited from earlier work
TRPC5 channel = target: T1, TRPC5 channel (Homo sapiens, UniProt Q9UL62); assay: TRPC5 % inhibition at single concentration, Syncropatch; format: cell-based; settings: read-out: % inhibition at 3 μM, Table 3
T1 sequence (Q9UL62 1-973): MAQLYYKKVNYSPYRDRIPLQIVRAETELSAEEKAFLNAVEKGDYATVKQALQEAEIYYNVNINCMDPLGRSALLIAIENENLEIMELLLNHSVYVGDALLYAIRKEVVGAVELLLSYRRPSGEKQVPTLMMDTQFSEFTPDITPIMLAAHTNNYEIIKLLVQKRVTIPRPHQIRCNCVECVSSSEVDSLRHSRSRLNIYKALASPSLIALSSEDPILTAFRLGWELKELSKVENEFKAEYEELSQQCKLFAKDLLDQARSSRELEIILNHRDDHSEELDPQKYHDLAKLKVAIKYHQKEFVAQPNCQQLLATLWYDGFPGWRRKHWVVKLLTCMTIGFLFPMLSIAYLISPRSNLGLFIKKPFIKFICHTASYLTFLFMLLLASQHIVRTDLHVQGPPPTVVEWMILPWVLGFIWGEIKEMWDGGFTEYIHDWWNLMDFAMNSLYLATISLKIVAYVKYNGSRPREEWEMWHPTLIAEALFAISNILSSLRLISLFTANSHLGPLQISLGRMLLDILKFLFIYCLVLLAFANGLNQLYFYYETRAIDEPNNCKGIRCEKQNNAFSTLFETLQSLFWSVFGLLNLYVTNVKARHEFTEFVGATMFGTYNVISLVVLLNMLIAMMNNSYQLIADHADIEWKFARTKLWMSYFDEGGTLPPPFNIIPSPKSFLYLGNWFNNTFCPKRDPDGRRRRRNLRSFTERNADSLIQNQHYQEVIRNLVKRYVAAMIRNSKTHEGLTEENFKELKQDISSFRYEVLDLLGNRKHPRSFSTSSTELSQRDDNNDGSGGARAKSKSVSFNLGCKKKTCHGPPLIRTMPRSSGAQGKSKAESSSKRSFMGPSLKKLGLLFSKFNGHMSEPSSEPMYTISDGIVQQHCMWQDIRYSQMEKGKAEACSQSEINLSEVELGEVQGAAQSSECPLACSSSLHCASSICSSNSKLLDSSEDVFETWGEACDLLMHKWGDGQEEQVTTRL
Outline: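 Automated patch-clamp (Syncropatch) first-pass screen of TRPC5 channel block. Each test compound was run at one concentration (3 μM) in a single well. Values were normalised so that the furfuryl-amine reference analogue's inhibition at 3 μM equals 100%. A reference inhibitor and DMSO served as controls on every plate. Recordings came from at least one session over two assay plates.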

TRPC4 = settings: cited from earlier work
TRPC6 = settings: cited from earlier work
[1] = tested on: animal models of kidney disease; settings: previously shown; cited from earlier work

Row | inhibition at 3 µM (TRPC5 channel) | Structure (SMILES) | protection of the kidney filter (kidney filter) | selectivity for TRPC5 over TRPC4 (TRPC4) | selectivity for TRPC5 over TRPC6 (TRPC6) | activity in animal models of kidney disease [1]
1 | – | Cc1cc(N2CCCCC2)nc2ccccc12 [ML204] | protect the kidney filter | – | – | –
2 | 100% | c1ccc(Cn2c(NCc3ccco3)nc3ccccc32)cc1 [Compound 2] | – | selective | selective | active
3 | 167% | Fc1ccc(Cn2c(NCc3ccco3)nc3ccccc32)cc1 [Compound 6o] | – | – | – | –
